Experimental data reported in ChEMBL document CHEMBL1140235, “Novel 4-(4-aryl)cyclohexyl-1-(2-pyridyl)piperazines as Delta(8)-Delta(7) sterol isomerase (emopamil binding protein) selective ligands with antiproliferative activity” (J Med Chem, 2008).

Tests used:
[1] = target: Sigma non-opioid intracellular receptor 1 (Cavia porcellus, UniProt Q60492); experiment: Displacement of [3H](+)-pentazocine from sigma 1 receptor in guinea pig brain membrane without cerebellum; format: cell membranes
Method in brief: (§1)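 Radioligand displacement run by previously published methods, EBP per Moebius and σ1/σ2 per Matsumoto. Tissues from male Dunkin guinea pigs and Wistar Hannover rats (250–300 g). IC50 from six to nine drug concentrations in two or three experiments, samples in duplicate.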

[2] = Selectivity ratio of Ki for sigma 2 receptor in rat liver membrane to Ki for EBP in guinea pig liver membrane; format: cell membranes
[3] = species: Cavia porcellus; experiment: Selectivity ratio of Ki for sigma 1 receptor in guinea pig brain membrane without cerebellum to Ki for EBP in guinea pig liver membrane; format: cell membranes
[4] = tested on: PC-3; experiment: Cytotoxicity against human PC3 cells assessed as LDH release at 100 uM after 24 hrs relative to untreated control; format: functional
Method in brief: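 PC-3 cells exposed to test compound for 24 h at 37 °C, 5% CO2. LDH release into the medium was measured fluorimetrically (ex 560/em 590 nm) after 10 min with substrate mix at room temperature, then stop solution. Total LDH taken from lysed untreated wells. % cytotoxicity = 100 × (treated medium LDH − background)/(total LDH − background).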

[5] = Displacement of [3H]-DTG from sigma 2-type opioid receptor in rat liver membrane in presence of (+)-pentazocine; format: cell membranes; method in brief: as §1
[6] = target: T1, 3-beta-hydroxysteroid-Delta(8),Delta(7)-isomerase (Cavia porcellus, UniProt Q60490); experiment: Displacement of [3H](-)-(S)-emopamil from EBP in guinea pig liver membrane; format: cell membranes; method in brief: as §1
T1 sequence (Q60490 whole entry): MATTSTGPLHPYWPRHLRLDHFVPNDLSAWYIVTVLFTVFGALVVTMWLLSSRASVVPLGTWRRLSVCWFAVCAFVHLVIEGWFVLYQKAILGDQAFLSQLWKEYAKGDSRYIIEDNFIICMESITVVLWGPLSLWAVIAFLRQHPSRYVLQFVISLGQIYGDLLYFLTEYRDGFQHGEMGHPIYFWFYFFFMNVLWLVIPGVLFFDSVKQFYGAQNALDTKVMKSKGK

[7] = tested on: PC-3; experiment: Antiproliferative activity against human PC3 cells expressing EBP after 48 hrs by MTT assay; format: functional, cell-based
Method in brief: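 MTT read-out at 48 h in PC-3 cells grown in RPMI 1640 with 10% FBS, 2 mM glutamine, penicillin/streptomycin, 37 °C, 5% CO2. 10 000 cells/well seeded day 1, drugs added day 2 over 1–100 µM (150 or 300 µM for some references). Solvent controls included. MTT 0.5 mg/mL for 3 h, formazan dissolved in DMSO, absorbance at 570 and 630 nm.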

[8] = target: T2, 5-hydroxytryptamine receptor 1A (Rattus norvegicus, UniProt P19327); experiment: Displacement of [3H]8OH-DPAT from 5HT1A receptor in rat hippocampal membrane; format: cell membranes, Hippocampus
T2 sequence (P19327 whole entry): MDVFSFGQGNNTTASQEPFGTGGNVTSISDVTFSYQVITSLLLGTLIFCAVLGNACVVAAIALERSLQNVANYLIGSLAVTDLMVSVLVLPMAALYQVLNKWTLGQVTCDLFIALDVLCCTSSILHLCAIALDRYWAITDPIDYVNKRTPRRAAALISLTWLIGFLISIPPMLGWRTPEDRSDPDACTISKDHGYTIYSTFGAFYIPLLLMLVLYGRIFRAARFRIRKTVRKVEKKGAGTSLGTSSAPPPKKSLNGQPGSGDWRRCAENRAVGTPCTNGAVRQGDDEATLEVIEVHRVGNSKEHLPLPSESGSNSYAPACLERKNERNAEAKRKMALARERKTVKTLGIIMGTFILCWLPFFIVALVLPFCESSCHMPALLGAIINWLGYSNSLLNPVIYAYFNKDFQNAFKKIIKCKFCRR

[9] = target: T3, Adrenergic receptor alpha-1 (Rattus norvegicus, UniProt P15823+P23944+P43140); experiment: Displacement of [3H]prazosin from adrenergic alpha1 receptor in rat cortical membrane; format: cell membranes
T3 sequence (P15823 whole entry): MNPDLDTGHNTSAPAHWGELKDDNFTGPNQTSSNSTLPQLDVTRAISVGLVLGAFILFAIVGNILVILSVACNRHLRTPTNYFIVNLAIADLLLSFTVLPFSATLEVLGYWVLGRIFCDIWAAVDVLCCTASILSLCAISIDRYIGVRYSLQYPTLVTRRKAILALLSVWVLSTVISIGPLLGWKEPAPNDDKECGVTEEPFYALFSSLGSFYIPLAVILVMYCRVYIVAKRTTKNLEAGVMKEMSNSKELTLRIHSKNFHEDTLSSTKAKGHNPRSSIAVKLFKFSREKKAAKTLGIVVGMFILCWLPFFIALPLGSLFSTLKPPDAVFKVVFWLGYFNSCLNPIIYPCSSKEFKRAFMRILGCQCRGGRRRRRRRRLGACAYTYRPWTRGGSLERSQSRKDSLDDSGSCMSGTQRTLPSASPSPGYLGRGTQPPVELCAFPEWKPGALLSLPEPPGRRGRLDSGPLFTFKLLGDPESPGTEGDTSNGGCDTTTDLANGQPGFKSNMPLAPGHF
T3 sequence (P23944 whole entry): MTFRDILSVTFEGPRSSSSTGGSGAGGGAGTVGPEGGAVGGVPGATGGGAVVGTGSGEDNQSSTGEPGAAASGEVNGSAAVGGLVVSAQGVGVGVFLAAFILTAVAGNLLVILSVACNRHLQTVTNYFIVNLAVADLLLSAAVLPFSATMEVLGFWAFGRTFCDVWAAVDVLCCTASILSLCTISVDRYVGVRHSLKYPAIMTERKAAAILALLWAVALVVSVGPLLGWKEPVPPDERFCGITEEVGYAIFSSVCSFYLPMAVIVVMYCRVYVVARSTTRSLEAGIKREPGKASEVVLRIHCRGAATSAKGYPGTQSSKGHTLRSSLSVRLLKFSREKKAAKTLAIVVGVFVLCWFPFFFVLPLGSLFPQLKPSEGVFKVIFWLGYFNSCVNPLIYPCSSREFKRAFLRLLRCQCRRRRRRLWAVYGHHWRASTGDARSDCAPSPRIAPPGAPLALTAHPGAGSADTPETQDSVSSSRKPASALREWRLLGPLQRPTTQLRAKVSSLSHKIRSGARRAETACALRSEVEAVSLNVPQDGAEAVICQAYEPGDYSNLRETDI
T3 sequence (P43140 whole entry): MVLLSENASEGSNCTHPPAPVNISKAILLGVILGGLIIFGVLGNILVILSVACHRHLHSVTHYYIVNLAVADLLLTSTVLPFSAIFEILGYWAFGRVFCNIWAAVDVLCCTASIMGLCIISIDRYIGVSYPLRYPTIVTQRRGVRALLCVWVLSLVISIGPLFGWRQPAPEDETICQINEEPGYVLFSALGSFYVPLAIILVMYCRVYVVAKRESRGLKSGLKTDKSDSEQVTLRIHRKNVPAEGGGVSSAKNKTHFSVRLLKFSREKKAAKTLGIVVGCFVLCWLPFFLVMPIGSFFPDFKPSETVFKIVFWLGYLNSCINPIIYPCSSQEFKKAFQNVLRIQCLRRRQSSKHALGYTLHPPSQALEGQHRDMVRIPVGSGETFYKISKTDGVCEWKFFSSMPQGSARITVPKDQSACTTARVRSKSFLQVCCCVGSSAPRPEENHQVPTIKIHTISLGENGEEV

[10] = target: D(2) dopamine receptor (Rattus norvegicus, UniProt P61169); experiment: Displacement of [3H]spiroperidol from dopamine D2 receptor in rat striatal membrane; format: cell membranes, Striatum
Sequence of D(2) dopamine receptor (P61169 whole entry): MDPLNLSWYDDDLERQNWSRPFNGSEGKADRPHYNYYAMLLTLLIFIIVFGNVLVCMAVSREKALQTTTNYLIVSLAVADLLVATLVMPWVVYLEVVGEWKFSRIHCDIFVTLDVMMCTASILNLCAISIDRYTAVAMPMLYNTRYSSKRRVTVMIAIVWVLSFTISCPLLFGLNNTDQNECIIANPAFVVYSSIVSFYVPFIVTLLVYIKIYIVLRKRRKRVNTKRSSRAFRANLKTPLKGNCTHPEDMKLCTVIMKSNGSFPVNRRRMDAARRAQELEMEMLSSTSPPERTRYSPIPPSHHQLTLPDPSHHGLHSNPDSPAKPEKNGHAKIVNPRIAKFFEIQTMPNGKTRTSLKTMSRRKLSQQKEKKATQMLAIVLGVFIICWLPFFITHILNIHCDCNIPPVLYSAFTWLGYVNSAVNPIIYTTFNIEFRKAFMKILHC

Sequence of Sigma non-opioid intracellular receptor 1 (Q60492 whole entry): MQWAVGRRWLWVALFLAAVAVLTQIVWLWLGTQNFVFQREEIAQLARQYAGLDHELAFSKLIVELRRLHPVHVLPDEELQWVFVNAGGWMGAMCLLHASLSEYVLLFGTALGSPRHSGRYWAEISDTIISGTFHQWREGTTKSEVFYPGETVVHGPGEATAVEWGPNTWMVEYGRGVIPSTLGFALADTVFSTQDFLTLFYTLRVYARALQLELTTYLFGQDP

Row | SMILES | Ki [1] | Ratio Ki [2] | Ratio Ki [3] | Activity [4] | Ki [5] | Ki [6] | EC50 [7] | Ki [8] | Ki [9] | Ki [10]
1 | Fc1cccc(F)c1[C@H]1CC[C@@H](N2CCN(c3ccccn3)CC2)CC1 | 5170 nM | 3 | 37 | <10% | 440 nM | 140 nM | 37300 nM |  |  | 
2 | COc1cccc(C2=CCC(N3CCN(c4ccccc4)CC3)CC2)c1 (stereo unspecified) |  |  |  | <10% |  | 460 nM |  |  |  | 
3 | CCCN(CCC)CCc1ccc(OC)c(OCCc2ccccc2)c1 |  |  |  | <10% | 212 nM |  | 47000 nM |  |  | 
4 | Cc1cccc(C)c1C1=CCC(N2CCN(c3ccccn3)CC2)CC1 (racemic) | 177 nM | 2.4 | 3.8 | <10% | 113 nM | 46.7 nM |  |  |  | 
5 | COc1cccc([C@H]2CC[C@H](N3CCN(c4ccccn4)CC3)CC2)c1 | 24.8 nM | 2 |  | <10% | 21.9 nM | 16.2 nM | 23000 nM |  |  | 
6 | Cc1cccc(C)c1[C@H]1CC[C@@H](N2CCN(c3ccccn3)CC2)CC1 | 6.32 nM | 1.8 | 0.2 | <10% | 60.2 nM | 33.1 nM |  |  |  | 
7 | Clc1ccccc1[C@H]1CC[C@H](N2CCN(c3ccccn3)CC2)CC1 | 190 nM | 4 | 26 | <10% | 29.1 nM | 7.21 nM |  |  |  | 
8 | c1ccc([C@H]2CC[C@H](N3CCN(c4ccccn4)CC3)CC2)cc1 | 104 nM | 1.6 | 6 | <10% | 26.9 nM | 16.8 nM |  |  |  | 
9 | COc1cccc([C@H]2CC[C@@H](NCCOc3ccccn3)CC2)c1 | 7.71 nM |  |  | <10% |  | 23.5 nM |  | 373 nM | > 850 nM | 783 nM
10 | COc1cccc(C2=CCC(N3CCN(c4ccccn4)CC3)CC2)c1 (stereo unspecified) | 220 nM |  |  | <10% |  | 2640 nM |  |  |  | 
11 | COc1cccc(OC)c1[C@H]1CC[C@H](N2CCN(c3ccccn3)CC2)CC1 | 215 nM | 3.6 | 31 | <10% | 25 nM | 7 nM |  |  |  | 
12 | COc1ccc([C@H]2CC[C@H](N3CCN(c4ccccn4)CC3)CC2)cc1 | 291 nM | 3 | 4 | <10% | 222 nM | 71.6 nM |  |  |  | 
13 | COc1ccccc1[C@H]1CC[C@H](N2CCN(c3ccccn3)CC2)CC1 | 2.86 nM | 1.3 |  | <10% | 30 nM | 13.5 nM |  |  |  | 
14 | CC(C(O)c1ccc(O)cc1)N1CCC(Cc2ccccc2)CC1 (racemic) [IFENPRODIL] |  |  |  | <10% | 2.3 nM | 16.4 nM | 25800 nM |  |  | 
15 | COc1ccc2c(c1)CCC(CN1CCN(c3ccccn3)CC1)C2 (stereo unspecified) | 358 nM |  |  | <10% | 1250 nM | 32.1 nM |  |  |  | 
16 | COc1cccc([C@H]2CC[C@@H](N3CCN(c4cccc5ccccc45)CC3)CC2)c1 | 240 nM |  |  | <10% |  | 16.7 nM |  | 74 nM | 5540 nM | 1310 nM
17 | COc1cccc([C@H]2CC[C@@H](N3CCN(c4ccccc4)CC3)CC2)c1 |  |  |  | <10% |  | 1710 nM |  | 183 nM | 2250 nM | 2380 nM
18 | Cc1ccccc1[C@H]1CC[C@H](N2CCN(c3ccccn3)CC2)CC1 | 30.7 nM | 3.3 | 3.4 | <10% | 29.6 nM | 9.04 nM |  |  |  | 
19 | CC(C)=CCN1CC[C@]2(C)c3cc(O)ccc3C[C@H]1[C@H]2C [(+)-PENTAZOCINE] |  |  |  | <10% | 1860 nM | > 10 nM | 86900 nM |  |  | 
20 | c1ccc([C@H]2CC[C@@H](N3CCN(c4ccccn4)CC3)CC2)cc1 | 802 nM | 1.3 | 16 | <10% | 62 nM | 49.2 nM |  |  |  | 
21 | COc1cccc(OC)c1[C@H]1CC[C@@H](N2CCN(c3ccccn3)CC2)CC1 | > 6000 nM | 138 | > 1210 | <10% | 687 nM | 4.95 nM | 12900 nM |  |  | 
22 | Fc1cccc(F)c1[C@H]1CC[C@H](N2CCN(c3ccccn3)CC2)CC1 | 190 nM | 1.2 | 1.8 | <10% | 138 nM | 106 nM |  |  |  | 
23 | COc1cccc([C@H]2CC[C@@H](N3CCN(c4ccccn4)CC3)CC2)c1 | 178 nM |  |  | <10% | 36.1 nM | 45.4 nM |  | 815 nM | 783 nM | > 850 nM
24 | Cc1ccccc1[C@H]1CC[C@@H](N2CCN(c3ccccn3)CC2)CC1 | 1000 nM | 14 | 200 | <10% | 71 nM | 5 nM | 38000 nM |  |  | 
25 | Clc1ccccc1[C@H]1CC[C@@H](N2CCN(c3ccccn3)CC2)CC1 | 1090 nM | 1.8 | 13 | <10% | 150 nM | 85.1 nM |  |  |  | 
